Assay outcomes from PubChem.
HKDC1 activator: HKDC1 (human) hexokinase activation. recombinant HKDC1, G6PDH/diaphorase resazurin fluorescence; hits give low values. activity change, negative = activation, % at 20 µM. 340,000 compounds, 0.056% hits. AID 493187;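 active means activation of 40% or more at 20 µM, a change of -40% or lower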
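System: in-house human HKDC1 enzyme, G6PDH and diaphorase coupling enzymes; Quantity: 5 µg/mL HKDC1 final; Buffer or medium: Tris/MgCl2 buffer, pH 8.0; Dosing: single compound dose of 20 µM, 1% DMSO final; Times: 90 min reaction at room temperature, dark; Detection: coupled resazurin-to-resorufin fluorescence, Ex 525/Em 613 nm.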
* = called active by the depositor. Only a sample is shown.

SMILES	HKDC1 activator
CCc1ccc(S(=O)(=O)/N=C2/C=C(Sc3ncn[nH]3)C(=O)c3ccccc32)cc1	71
O=C(Nc1ccc2nc(-c3ccco3)c(-c3ccco3)nc2c1)N1CCN(c2ccccn2)CC1	57
S=C(NCCc1ccc(Cl)cc1)NCc1ccccc1	-63*
CC(=O)n1cc(N(C(=O)CCl)c2ccc(C)cc2)c2ccccc21	41
NC(=O)C1CCN(C2=C(Cl)C(=O)c3ccccc3C2=O)CC1	47
O=C(CSc1n[nH]c(-c2ccccc2)n1)Nc1ncc(Br)cc1Br	48
CCCCC(CC)CN=C(N)NC(N)=NCCCCCCN=C(N)NC(N)=NCC(CC)CCCC (configuration not stated)	42
N=C1/C(=C\c2coc3ccccc3c2=O)C(=O)N=C2SC(c3ccncc3)=NN12	45
O=C1C(Nc2ccc(O)cc2)=C/C(=N/S(=O)(=O)c2cccs2)c2ccccc21	60
Oc1c(Br)cc(Br)cc1/C=N/c1nc2c(s1)CCCC2	37
O=C(C1=C(c2ccccc2)C(=O)c2ccccc2C1=O)c1ccccc1	58
O=S(=O)(Nc1ccc(O)c2ccccc12)c1cccs1	51
O=C(CCl)N(c1ccc(Cl)cc1)c1c[nH]c2ccccc12	41
Cc1nc2c(c(=O)c3ccccc3n2C)c(=O)n1-c1ccc(F)cc1	51
C=CC(=O)N1C/C(=C/c2ccccc2)C(=O)/C(=C\c2ccccc2)C1	38
COC(=O)c1ccc2c(c1)C(C)(C)C(/C=C/c1ccccc1O)=[N+]2C	38
COC(=O)CCC(=O)Nc1sc(Cc2ccccc2)c(C)c1C(N)=O	-44*
CC(C)(C)c1c(Cl)c(O)c(-c2ccccc2)c(=O)n1-c1ccccc1	36
O=C1NN(c2ccccc2)C(=O)/C1=C/c1ccc(Sc2ccc(Cl)cc2)o1	42
N=C1/C(=C/c2coc3ccccc3c2=O)C(=O)N=C2SC(c3ccco3)=NN12	38
CC1(C)Cc2ccccc2C2=NNC(=O)C2=N1	53
CC1CCCN(C(=O)COC(=O)c2cc([N+](=O)[O-])ccc2N2CCOCC2)C1 (configuration not stated)	41
C=CCNC(=S)N/N=C(\C)c1ccccn1	-44*
O=C(Nc1ccc2nc(-c3ccco3)c(-c3ccco3)nc2c1)N1CCCCCC1	45
N#Cc1ccc(CSc2nnc(NC(=O)c3ccc4ncsc4c3)s2)cc1	51
SMILES	HKDC1 activator
Cc1ccccc1NC1=C/C(=N\S(=O)(=O)c2ccc(C(=O)O)cc2)c2ccccc2C1=O	70
COc1cc(N(C)C)ccc1C=c1c2ccccc2n2c1cc(-c1ccccc1)[n+]2C	41
CCCCNCCOCCOc1ccccc1-c1ccccc1	-59*
Cc1ccc(C)c(S(=O)(=O)Nc2cc(SCC(=O)O)c(O)c3ccccc23)c1	63
COc1ncnc2c1oc1nc(C(C)C)c3c(c12)CC(C)(C)OC3	53
CC(C)(C)c1ccc(-c2csc(NNC3=NCCCCC3)n2)cc1	-61*
CCOC(=O)c1c(NC(=O)CSc2nnnn2-c2ccc(OC)cc2)sc(C)c1C	-48*
C/C(=N\NC(=O)c1cc(C2CC2)nc2ccccc12)c1ccc(O)cc1O	-44*
O=C(CCCCC(=O)Sc1ccccc1)Sc1ccccc1	39
CCOC(=O)c1sc(NC(=O)CSc2nnc(Cc3ccccc3)o2)c(C#N)c1C	-40*
Nc1ccc(S(=O)(=O)c2cc(O)c3ccccc3c2O)cc1	55
CC1C/C(=C\c2cccnc2)C(=O)/C(=C/c2cccnc2)C1 (configuration not stated)	40
CC(NC(=O)c1sc2cc([N+](=O)[O-])ccc2c1Cl)C(C)(C)C (configuration not stated)	-76*
O=C1C(Cl)=C(N2CCN(c3ccccc3[N+](=O)[O-])CC2)C(=O)c2ccccc21	40
COC(=O)c1ccc(NC(=O)CSc2n[nH]c(-c3ccncc3)n2)cc1	36
CCOP(=O)(c1ccc(N(C)C)cc1)C(O)c1ccc(OC)cc1 (configuration not stated)	56
CCOc1ccc2c(c1)C(NC(C)=O)C(=O)N2CCN1CCOCC1 (configuration not stated)	82
Cc1cccc(N=C2NN=C(c3ccc4c(c3)OCCO4)CS2)c1	-62*
O=c1[nH][nH]c2c(N=Cc3ccccc3O)ccc(F)c12	38
Cc1ccccc1N=C1NN=C(c2ccccc2F)CS1	-47*
O=C(O)c1ccc(NC2=C(Cl)C(=O)c3ccccc3C2=O)cc1	-131*
COc1ccc2c(c1)C(=NNC(=O)c1ccccn1)c1cc(OC)ccc1-2	42
O=C(O)c1[nH]c2ccccc2c1C(c1cc(Cl)cc([N+](=O)[O-])c1O)c1c(C(=O)O)[nH]c2ccccc12	38
CCCCC(=O)NC(c1ccc(N(CC)CC)cc1)c1ccc2cccnc2c1O (configuration not stated)	-46*
CCCCNC(=O)c1sc(=S)n2c1[nH]c(=O)c1ccc(C(=O)NCCc3ccc(OC)c(OC)c3)cc12	48
SMILES	HKDC1 activator
CC(=O)C1=C(c2cccc([N+](=O)[O-])c2)N(C(C)=O)n2c(C)nnc2S1	-308*
Cc1oc2c(c1C(=O)c1ccc(Cl)cc1)C(=O)C(=O)c1ccccc1-2	55
COc1ccc(-c2oc(NC(=O)CCl)c(C#N)c2-c2ccc(OC)cc2)cc1	46
O=C(C1=C(O)C(=O)N(c2nc3ccc(Cl)cc3s2)C1c1ccco1)c1ccco1 (configuration not stated)	36
CCOC(=O)C1=C(Cc2ccc(Cl)cc2)C(=O)c2ccccc2C1=O	60
Cn1cnc([N+](=O)[O-])c1Sc1ccc(Br)cc1	-58*
CN(C)S(=O)(=O)c1cccc(N=C2NN=C(c3ccccc3)CS2)c1	-281*
CCCCCCCCCC(=O)NNC(=O)c1c(O)c2ccccc2n(CC)c1=O	-41*
Cc1nc2c(O)c3c(c(O)c2nc1C)C1C=CC3CC1	82
O=C(/C=C/c1cccc([N+](=O)[O-])c1)c1ccc([N+](=O)[O-])o1	55
O=C(NCCc1ccccc1)c1cnn2c(C(F)F)cc(C3CC3)nc12	47
CCOC(=O)c1c(C)sc2c1N(C(=O)CCl)c1cc(Cl)ccc1S2	45
CCOC(=O)C1=C(O)c2ccccc2C(=O)/C1=C\c1ccc(CC)cc1	59
Nc1nc(Cl)c(N)c(NCC2(CO)CC(CCc3ccccc3)C2)n1 (configuration not stated)	42
COc1ccc(CN2C=C3C(=O)C(C)(OC(=O)C4CCCC4)C(=O)C=C3C=C2c2ccsc2)cc1 (configuration not stated)	35
COc1ccc(C2=NNC(=Nc3cc(S(=O)(=O)N(C)C)ccc3C)SC2)c(OC)c1	-125*
CCC(=O)OC1(C)C(=O)C2=COC(c3ccc(OC)cc3)=CC2=C(Br)C1=O (configuration not stated)	45
O=C1C=C(N2CCCCC2)c2ccccc2C1=O	81
CC(=NNC(=S)N1CC2CCC(CC2)C1)c1cnccn1	-47*
COc1ccccc1C1=NNC(=Nc2cccc(S(=O)(=O)N(C)C)c2)SC1	-202*
CCN1/C(=C/C=C/c2oc3ccc4ccccc4c3[n+]2CC)Oc2ccc3ccccc3c21	51
Cc1ccc(Cl)cc1NC1=C/C(=N\S(=O)(=O)c2cccs2)c2ccccc2C1=O	36
Oc1ccc(O)c(Cc2nc3ccccc3s2)c1	45
O=C(NNC(=S)Nc1ccc(Cl)c(Cl)c1)c1ccccn1	-57*
Cc1cccc(N=C2NN=C(c3c(C)[nH]c4ccccc34)CS2)c1	-41*
